This is an account of results in ChEMBL document CHEMBL2010740, “Synthesis and evaluation of 2-amido-3-carboxamide thiophene CB₂ receptor agonists for pain management” (Bioorg Med Chem Lett, 2012).

One may read the pKi as the Ki on a negative log10 scale, so that one unit is a factor of ten. As a reminder, the pIC50 is −log10 of the IC50, conventionally taken in molar units.

pIC50, pKi: −log10 of the molar value.

For data set [1], the target named is T1, Cannabinoid receptor 2 (Homo sapiens, UniProt P34972). The data set is described as follows: Displacement of [3H]CP-55940 from human recombinant CB2 receptor expressed in HEK293 cells after 90 mins. It is filed as cell-based. A digest of the protocol:
(§1)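 Competitive binding: [³H]CP-55,940 displaced from membranes of HEK 293 cells stably transfected with human or rat CB₂, or CHO cells stably transfected with human or rat CB₁. Reported as pKi. Determinations >2 (duplicate of duplicate).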
(In general: Displacement assays read how much labelled ligand stays bound in the presence of the test substance.)

The target of data set [2] is T2, Cannabinoid receptor 2 (Rattus norvegicus, UniProt Q9QZN9).
T2 sequence (Q9QZN9 whole entry): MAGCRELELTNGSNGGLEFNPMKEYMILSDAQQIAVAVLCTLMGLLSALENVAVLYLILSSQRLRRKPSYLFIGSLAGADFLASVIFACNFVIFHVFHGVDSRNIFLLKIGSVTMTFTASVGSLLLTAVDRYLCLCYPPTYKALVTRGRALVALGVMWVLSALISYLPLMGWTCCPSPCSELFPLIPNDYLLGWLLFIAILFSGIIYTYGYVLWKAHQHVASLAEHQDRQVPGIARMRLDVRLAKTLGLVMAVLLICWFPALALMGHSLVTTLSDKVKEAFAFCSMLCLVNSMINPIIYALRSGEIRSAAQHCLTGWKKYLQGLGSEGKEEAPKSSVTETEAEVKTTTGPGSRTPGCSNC
The data set can be described thus: Displacement of [3H]CP-55940 from rat recombinant CB2 receptor expressed in HEK293 cells after 90 mins. It is filed as cell-based. A digest of the protocol: as §1

Data set [3] deals with T3, Cannabinoid receptor 1 (Homo sapiens, UniProt P21554). The data set is described as follows: Displacement of [3H]CP-55940 from human recombinant CB1 receptor expressed in CHO cells after 90 mins. It is filed as cell-based. The gist of the method: as §1
T3 sequence (P21554 whole entry): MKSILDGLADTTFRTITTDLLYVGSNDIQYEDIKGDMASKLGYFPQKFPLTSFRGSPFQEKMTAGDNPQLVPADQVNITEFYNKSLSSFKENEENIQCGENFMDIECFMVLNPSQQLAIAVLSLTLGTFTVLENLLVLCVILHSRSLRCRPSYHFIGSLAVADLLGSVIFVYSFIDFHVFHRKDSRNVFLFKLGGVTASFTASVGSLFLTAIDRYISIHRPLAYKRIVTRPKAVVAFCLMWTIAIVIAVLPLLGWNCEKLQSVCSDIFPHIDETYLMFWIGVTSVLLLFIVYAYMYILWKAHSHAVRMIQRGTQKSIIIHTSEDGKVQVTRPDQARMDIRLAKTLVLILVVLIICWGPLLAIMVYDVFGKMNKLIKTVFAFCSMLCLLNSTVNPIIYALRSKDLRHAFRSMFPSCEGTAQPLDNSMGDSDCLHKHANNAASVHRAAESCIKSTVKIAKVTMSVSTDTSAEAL
Data set [4] addresses T4, Cannabinoid receptor 1 (Rattus norvegicus, UniProt P20272). The data set can be described thus: Displacement of [3H]CP-55940 from rat recombinant CB1 receptor expressed in CHO cells after 90 mins. It is filed as cell-based. A digest of the protocol:
as §1

Data set [5] concerns the target T1, Cannabinoid receptor 2. The data set can be described thus: Agonist activity at human recombinant CB2 receptor expressed in HEK293 cells co-expressing chimeric Gaq/o protein by FLIPR assay. It is filed as functional, cell-based. The gist of the method:
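FLIPR functional assay in HEK 293 cells stably co-expressing chimeric Gαq/o protein and the CB receptor. Net peak evoked response was compared with the peak response to CP-55,940.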

Data set [6] deals with T1, Cannabinoid receptor 2. The data set is described as follows: Agonist activity at human recombinant CB2 receptor expressed in HEK293 cells assessed as inhibition of forskolin-induced cAMP production after 20 mins by ELISA. It is filed as functional, cell-based. A digest of the protocol:
(§2)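 cAMP assay in HEK 293 cells stably expressing the relevant CB receptor, with a fixed concentration of forskolin. cAMP was quantified by ELISA. Activation is given as percent of the CP-55,940 control response.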
(Changes in cAMP serve as a functional read-out for many G protein-coupled receptors.)

Data set [7] deals with T2, Cannabinoid receptor 2. The data set is described as follows: Agonist activity at rat recombinant CB2 receptor expressed in HEK293 cells assessed as inhibition of forskolin-induced cAMP production after 20 mins by ELISA. It is filed as functional, cell-based. A digest of the protocol:
as §2

The target of data set [8] is T5, Cannabinoid receptor 2 (Rattus norvegicus) (UniProt Q9QZN9).
T5 sequence (whole entry): T2 sequence (Q9QZN9 whole entry)
The data set can be described thus: Agonist activity at rat recombinant CB2 receptor expressed in HEK293 cells assessed as inhibition of forskolin-induced cAMP production after 20 mins by ELISA relative to CP55940. It is filed as functional, cell-based. A digest of the protocol: as §2

In data set [9] the target is T3, Cannabinoid receptor 1. The data set is described as follows: Agonist activity at human recombinant CB1 receptor expressed in HEK293 cells assessed as inhibition of forskolin-induced cAMP production after 20 mins by ELISA. It is filed as functional, cell-based. A digest of the protocol: as §2
The target of data set [10] is T4, Cannabinoid receptor 1. The data set can be described thus: Agonist activity at rat recombinant CB1 receptor expressed in HEK293 cells assessed as inhibition of forskolin-induced cAMP production after 20 mins by ELISA. It is filed as functional, cell-based. The gist of the method:
as §2

A short description of data set [11]: Plasma protein binding in human. It is filed as ADME, cell-free. Particulars: read-out: PPB (converted).
The nature of data set [12]: Plasma protein binding in rat. The settings on record: read-out: PPB (converted). It is filed as ADME, cell-free.
The test system of another data set is Rattus norvegicus. The data set can be described thus: Neurotoxicity in rat assessed as decrease in spontaneous locomotory activity at 1 umol/kg, ip after 30 mins. Further details: scale not given: the % may be the effect or the level left. Particulars: in vivo, 0.5 h. It is filed as toxicity, organism-based. The gist of the method:
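Given intraperitoneally 30 min before testing; horizontal locomotor activity was recorded and compared across doses.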

T1 sequence (P34972 whole entry): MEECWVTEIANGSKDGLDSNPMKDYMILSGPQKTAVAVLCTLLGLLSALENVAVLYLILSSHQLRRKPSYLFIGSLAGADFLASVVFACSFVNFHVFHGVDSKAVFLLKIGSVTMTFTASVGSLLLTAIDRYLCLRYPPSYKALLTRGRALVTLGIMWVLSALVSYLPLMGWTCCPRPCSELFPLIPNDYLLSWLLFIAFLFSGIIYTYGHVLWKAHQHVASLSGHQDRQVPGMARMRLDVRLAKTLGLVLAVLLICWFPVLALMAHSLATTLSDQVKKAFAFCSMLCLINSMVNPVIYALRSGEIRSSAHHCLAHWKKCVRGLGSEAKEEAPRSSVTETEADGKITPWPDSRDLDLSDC
T4 sequence (P20272 whole entry): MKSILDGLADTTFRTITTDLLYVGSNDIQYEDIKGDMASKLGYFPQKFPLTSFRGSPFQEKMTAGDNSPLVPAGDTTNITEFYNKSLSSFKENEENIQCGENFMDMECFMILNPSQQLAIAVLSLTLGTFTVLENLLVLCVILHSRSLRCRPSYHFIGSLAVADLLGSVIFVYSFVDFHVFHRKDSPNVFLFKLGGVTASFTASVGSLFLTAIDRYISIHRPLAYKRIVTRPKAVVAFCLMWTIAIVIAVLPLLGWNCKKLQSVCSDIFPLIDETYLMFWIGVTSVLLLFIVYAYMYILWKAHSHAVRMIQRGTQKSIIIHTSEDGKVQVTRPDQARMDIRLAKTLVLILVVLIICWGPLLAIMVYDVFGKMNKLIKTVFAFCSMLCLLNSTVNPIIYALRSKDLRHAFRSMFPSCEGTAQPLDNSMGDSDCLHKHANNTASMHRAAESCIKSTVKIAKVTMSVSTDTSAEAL

For `CCCNC(=O)c1c(NC(=O)C23CC4CC(CC(C4)O2)C3)sc2c1CCOC2`, the pKi on Cannabinoid receptor 2 [1] is 6.59; at Cannabinoid receptor 2 [2], 6.31; on Cannabinoid receptor 1 [3], less than 5.00.
Consider `CCCNC(=O)c1c(NC(=O)C2C(C)(C)C2(C)C)sc2c1CCOC2`, for which the pKi at Cannabinoid receptor 2 [1] is 7.04; at Cannabinoid receptor 2 [2], 8.36; at Cannabinoid receptor 1 [3] it was less than 5.00; on Cannabinoid receptor 1 [4], 6.72. For the same compound, the pIC50 is 7.28 on Cannabinoid receptor 2 [5], 9.00 on Cannabinoid receptor 2 [6] and less than 5.00 at Cannabinoid receptor 2 [7].
In the case of `O=C(c1c(NC(=O)C23CC4CC(CC2C4)C3)sc2c1CCOC2)N1CC(F)(F)C1`, the pKi was 8.25 on Cannabinoid receptor 2 [1], 7.33 on Cannabinoid receptor 2 [2], 5.47 on Cannabinoid receptor 1 [3] and 7.18 at Cannabinoid receptor 1 [4]. Further, the pIC50 at Cannabinoid receptor 2 [5] was 8.25; on Cannabinoid receptor 2 [6], 9.70; at Cannabinoid receptor 2 [7] it was 8.02; at Cannabinoid receptor 1 [9], 6.26; at Cannabinoid receptor 1 [10], 6.64. The Imax in data set [8] amounted to 53%.
With `COCCNC(=O)c1c(NC(=O)C23CC4CC(CC2C4)C3)sc2c1CCOC2`, the pKi was 6.92 on Cannabinoid receptor 2 [1], 6.58 on Cannabinoid receptor 2 [2] and less than 5.00 on Cannabinoid receptor 1 [3].
On to `CCCNC(=O)c1c(NC(=O)C2CC3CCC2C3)sc2c1CCOC2` (centres undefined), for which the pKi at Cannabinoid receptor 2 [1] is 6.98; at Cannabinoid receptor 2 [2], 6.57; on Cannabinoid receptor 1 [3], less than 5.00.
Regarding `CCCNC(=O)c1c(NC(=O)c2c(F)cccc2C(F)(F)F)sc2c1CCOC2`, the pKi is 6.98 on Cannabinoid receptor 2 [1], 6.48 at Cannabinoid receptor 2 [2] and less than 5.00 on Cannabinoid receptor 1 [3].
For `CCCNC(=O)c1c(NC(=O)C23CC4CC(CC(C4)C2)C3)sc2c1CCOC2`, the pKi on Cannabinoid receptor 2 [1] is 7.47; at Cannabinoid receptor 2 [2], 7.70; on Cannabinoid receptor 1 [3], less than 5.00; on Cannabinoid receptor 1 [4], 6.28. For the same compound, the results for the negative logarithm of the IC50 (pIC50) on Cannabinoid receptor 2 [5], on Cannabinoid receptor 2 [6] and on Cannabinoid receptor 2 [7] were 7.37, 7.95 and less than 5.00, respectively. The fraction unbound in data set [11] and in data set [12] was less than 0.01 each time.
As for `O=C(CCCN1CCC(O)(c2ccc(Cl)cc2)CC1)c1ccc(F)cc1` [HALOPERIDOL], in the data set with Rattus norvegicus, the Activity is 68%.
For `CCNC(=O)c1c(NC(=O)C23CC4CC(CC2C4)C3)sc2c1CCOC2`, the negative logarithm of the Ki (pKi) on Cannabinoid receptor 2 [1] is 6.67; on Cannabinoid receptor 2 [2] it was 6.53; at Cannabinoid receptor 1 [3], less than 5.00.
On to `CCCNC(=O)c1c(NC(=O)C23CC4CC(CC2C4)C3)sc2c1CCNC2`, for which the pKi on Cannabinoid receptor 2 [1] is less than 6.00. In addition, the fraction unbound in [11] and in data set [12] was less than 0.01 throughout.
Take `CCCNC(=O)c1c(NC(=O)C23CC4CC(CC2C4)C3)sc2c1CCCC2`: the pKi at Cannabinoid receptor 2 [1] is 8.71; on Cannabinoid receptor 2 [2] it was 8.45; on Cannabinoid receptor 1 [3], 5.72; on Cannabinoid receptor 1 [4] it was 7.33. Moreover, the pIC50 was 7.08 at Cannabinoid receptor 2 [5] and 8.01 at Cannabinoid receptor 2 [6].
Consider `CCCNC(=O)c1c(NC(=O)C23CC4CC(CC2C4)C3)sc2c1CCN(C)C2`, for which the negative logarithm of the Ki (pKi) at Cannabinoid receptor 2 [1] is 7.04; on Cannabinoid receptor 2 [2], 8.23; on Cannabinoid receptor 1 [3] it was less than 5.00. On Cannabinoid receptor 2 [5], the pIC50 is less than 5.00.
For the compound `O=C(c1c(NC(=O)C23CC4CC(CC2C4)C3)sc2c1CCOC2)N1CCOCC1`, the negative logarithm of the Ki (pKi) is 7.04 at Cannabinoid receptor 2 [1], less than 5.00 at Cannabinoid receptor 2 [2], less than 5.00 on Cannabinoid receptor 1 [3] and less than 5.00 on Cannabinoid receptor 1 [4].
